A selection: hits, their analogues and other compounds. The true share with any hit is near 4.6%.
RAM network inh: inhibitors of the yeast RAM network, primary screen, dse1pr::URA3 reporter, 5-FOA selection; 190,000 compounds, 1.8% hits; inhibition, % at 50 µM; S. cerevisiae dse1pr::URA3 reporter, 5-FOA growth OD615, 2 d; analog-sensitive cbk1-as2 kinase mutant strain;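 active means inhibition above a set limit, 3 SD over mean compound inhibition, cut at about 8.4% in these data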;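 further: 0% = DMSO-only wells with no growth and 100% = 10 µM 1-NA-PP1 full growth; inhibition rescues growth on 5-FOA so higher OD means more RAM inhibition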
NCF1 inh: p47phox/p22phox peptide binding inhibitors, primary screen, biochemical, uHTS, NADPH oxidase regulatory subunit; Neutrophil cytosol factor 1 (Homo sapiens), P14598; fluorescence polarization, 2 h; inhibition, % at 24.7 µM; 220,000 compounds, 0.53% hits; AID 1274, 2008;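 active means inhibition above about 30%, limit read from the data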;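 further: 0% = p47phox with labelled peptide and 100% = labelled peptide alone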
Target sequence (P14598 whole entry, looked up): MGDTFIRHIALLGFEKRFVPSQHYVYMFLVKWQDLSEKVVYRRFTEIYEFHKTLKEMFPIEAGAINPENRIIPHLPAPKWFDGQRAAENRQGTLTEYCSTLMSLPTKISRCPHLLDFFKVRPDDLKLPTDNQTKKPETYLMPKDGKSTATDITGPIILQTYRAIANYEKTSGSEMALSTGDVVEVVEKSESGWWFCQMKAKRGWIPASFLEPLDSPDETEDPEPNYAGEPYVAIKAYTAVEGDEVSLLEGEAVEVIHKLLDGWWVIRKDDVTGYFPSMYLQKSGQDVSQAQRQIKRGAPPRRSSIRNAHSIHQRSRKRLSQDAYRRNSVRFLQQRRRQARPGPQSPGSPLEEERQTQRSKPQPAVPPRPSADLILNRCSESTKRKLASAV
WT yeast gro inh: growth inhibition of WT strain, primary screen, mitochondrial fusion inhibitor project, WT and mutant strains, chemical genetic | inhibition, % at 10 µM | 190,000 compounds, 2.1% hits | AID 1362, 2008 | mitochondrial fusion phenotypic screen; in the data active means inhibition above about 58%; tested in S. cerevisiae
Arbovirus anti: antivirals against arbovirus infection, primary screen, cell-based, full library, 10K replicate subset; arbovirus infection cell-based antiviral screen; inhibition, % at 10 µM; 200,000 compounds, 0.37% hits; in the data active means inhibition above about 30%
Hck-Nef inh: inhibitors of Nef-activated human Hck kinase, primary screen, biochemical, Z-Lyte FRET, 384-well, Hck-YEEI. Tyrosine-protein kinase HCK (Homo sapiens), P08631. Recombinant Hck-YEEI plus Nef, Z-Lyte FRET kinase assay. inhibition, % at 20 µM. 220,000 compounds, 0.68% hits. AID 463187, 2010;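 active means Hck-Nef kinase inhibition above about 50%, limit read from the data; inactive means inhibition below that limit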;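 further: 0% = DMSO with Hck plus Nef and 100% = Hck alone without Nef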
Calb biofilm kill: clotrimazole potentiators killing C. albicans biofilm, primary screen, 4-compound mixtures. C. albicans biofilm persisters + clotrimazole, fluorescence viability; primary screen in compound mixtures of four per well. inhibition, % at 7.6 µM. 120,000 compounds, 0.02% hits. AID 1242, 2008;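 active means inhibition above 30.3% in the primary screen of four-compound pools, then above 30% when the compound was retested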;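 further: compounds exposed to preformed 24 h biofilms for 48 h; 0% = untreated biofilm control and 100% = clotrimazole plus chlorhexidine kill blank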
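Assay system: C. albicans biofilms / Medium: RPMI/MOPS medium, pH 7.0 / Schedule: biofilm formation 24 h, compound exposure 48 h, 37 °C / Measured by: Alamar Blue fluorescence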
* marks the source's active call; other numbers are inactive results; / = not tested or not shown.

SMILES | RAM network inh | NCF1 inh | WT yeast gro inh | Arbovirus anti | Hck-Nef inh | Calb biofilm kill
Cc1ccc2nc(SC(C(=O)Nc3ccc(F)cc3)c3ccccc3)[nH]c2c1 (stereo not given) | 1 | -2 | 60* | -3 | 0 | 14
COc1ccccc1-c1c(C)nn2c(N3CCCCCC3)cc(C)nc12 | 2 | -15 | 61* | 6 | -29 | /
O=C1c2ccccc2C(Nc2ccccc2)N1c1ccc(Cl)cn1 (stereo not given) | 3 | -11 | 0 | -6 | 1 | /
Cc1ccccc1C(=O)Oc1ccc(Br)cc1C(=S)N1CCCC1 | 9.8* | -9 | 3 | 9 | 0 | /
CC(=O)c1ccc(NC(=S)Nc2ccc(Br)c(Cl)c2)cc1 | 8 | -38 | 77* | -35 | 9 | 6
O=C(c1ccccc1)c1cc2ccc(O)cc2oc1=O | 3 | -18 | -4 | 4 | 69* | /
CCCCOC(=O)c1nc(Cl)c(Cl)c(N)c1Cl | 0 | -2 | -7 | 1 | 2 | 17
CCn1c(=O)c([N+](=O)[O-])c(Cl)c2ccccc21 | 1 | -8 | 62* | -28 | 28 | 10
CCC1C/C(=C\c2cccnc2)C(=O)/C(=C/c2cccnc2)C1 (stereo not given) | -1 | -15 | 64* | -31 | 4 | 15
Cc1ccc(CNCC(O)(c2ccccc2)c2ccc(Cl)cc2)cc1 (stereo not given) | 1 | -2 | 69* | -20 | 8 | -2
CC1CCN(S(=O)(=O)c2ccc(C(=O)NCc3cccnc3)cc2)CC1 | 2 | 7 | -8 | -5 | 22 | 9
O=S(=O)(c1ccccc1)c1ncc(C(F)(F)F)cc1Cl | 9.8* | 1 | -33 | -30 | 20 | 16
Cc1ccccc1-c1noc(C23CC4CC(CC(C4)C2)C3)n1 | 2 | 3 | 81* | -7 | -23 | /
CCC(C)c1ccc(NC(=O)COc2c(F)c(F)c(C(F)(F)F)c(F)c2F)cc1 (stereo not given) | 10* | -17 | 70* | -19 | 2 | 16
COc1cccc(NC(=O)CSc2nc3ccccc3cc2Cc2ccccc2)c1 | 5 | 2 | 12 | -2 | 1 | /
O=C(c1ccc(Br)o1)N(Cc1ccccc1)Cc1ccccc1 | 0 | 7 | 79* | 1 | -4 | 7
CCN(CC)c1ccc(C=C2C(=O)OC3(CCCCC3)OC2=O)cc1 | 1 | -75 | -3 | 9 | 14 | 10
OC1(c2ccccc2)CN(c2ccccc2)C2=[N+]1CCS2 (stereo not given) | 3 | -1 | -14 | -21 | -2 | 7
CCOC(=O)C1(CCOc2ccccc2)CCN(Cc2ccc3nonc3c2)CC1 | 1 | -10 | 62* | 4 | 9 | 10
CC1CCCN(C(=O)CSc2nnc(-c3cccnc3)n2C2CCCCC2)C1 (stereo not given) | 0 | 1 | 65* | 3 | 1 | /
COC(=O)c1ccc2c(=O)n(-c3ccccc3F)c(=S)[nH]c2c1 | 3 | -3 | -3 | 18 | 25 | 21
COc1ccc(NS(=O)(=O)c2cc(NC(=O)c3cc(=O)c4ccccc4o3)ccc2OC)cc1 | 9.6* | 1 | -18 | 0 | 2 | 10
O=C(O)C1C2C=CC(C2)C1C(=O)Nc1ccc(C(=O)N2CCCCC2)cc1 (stereo not given) | 2 | -8 | 68* | 10 | 6 | /
COc1ccc(S(=O)(=O)CCC(=O)N2CCN(c3ccc(F)cc3)CC2)cc1 | 10* | -1 | 4 | 5 | -11 | 11
CC(=O)Nc1nc(COc2ccccc2)cs1 | 2 | -5 | 18 | -1 | 9 | /
SMILES | RAM network inh | NCF1 inh | WT yeast gro inh | Arbovirus anti | Hck-Nef inh | Calb biofilm kill
O=C(COC(=O)c1cccc2ccccc12)NCCCc1ccccc1 | 11* | -12 | -3 | 4 | 5 | 8
COC(=O)c1cc2ccccc2c(-c2c(OC)c(C(=O)OC)cc3ccccc23)c1OC | 6 | -6 | 72* | -13 | -1 | /
Cc1ccc(NC(=O)c2cc(C)n(-c3cccc(C)c3)c2C)cc1 | 7 | -6 | 62* | -3 | 1 | 12
O=C1CSC(c2ccc(Cl)cc2)N1Nc1nc(N2CCOCC2)nc(N2CCOCC2)n1 (stereo not given) | 0 | -9 | -3 | 2 | 4 | 10
Cc1ccc(NC(=O)c2ccc(OC(=O)C(C)Oc3ccc(Cl)cc3C)cc2)cc1 (stereo not given) | 4 | -5 | -5 | -2 | 1 | 1
CC(=O)Nc1ccc(NC(=O)CCCN2C(=O)c3ccccc3C2=O)cc1 | 0 | -16 | 2 | -1 | 2 | 2
CCCSc1nc(C)c(-c2csc(C(C#N)=C3CCCC3)n2)cc1C#N | 8.9* | -23 | 3 | 8 | 34 | /
FC(F)(F)c1cccc(NC(=S)N(CCCN2CCCC2)Cc2cccn2Cc2ccc(Cl)cc2)c1 | 4 | 35* | 95 | -33 | 22 | 23
O=C(/C=C/Nc1cccc(C(F)(F)F)c1)C(F)(F)F | 3 | -17 | 65* | 8 | 1 | /
Cc1ccc(-c2cc3ccccc3nc2N2CCOCC2)cc1 | -1 | 2 | 59* | -13 | 0 | 5
CCC(=O)NC(=S)Nc1ccc(NC(=O)c2cc3ccccc3o2)c(OC)c1 | 4 | 2 | -2 | 3 | 22 | 25
NC(=NC(=O)c1ccccc1)N1N=CCC1c1ccccc1 (stereo not given) | 0 | -4 | 10 | 2 | 6 | 12
O=C1NCCN(C(=O)CCc2nnc(-c3ccsc3)o2)C1c1ccc(F)cc1 (stereo not given) | -1 | 3 | 5 | 3 | 10 | 14
O=C(Nc1cc(Cl)ccc1Oc1ccccc1)c1ccc(F)cc1 | 7 | -4 | 66* | 2 | 0 | 1
CC(C)C(NC(=O)C12CC3CC(CC(C3)C1)C2)C(=O)NC1=NCCS1 (stereo not given) | 1 | -10 | 66* | 11 | 2 | /
O=C(NCc1cccnc1)C(=O)Nc1ccc([N+](=O)[O-])cc1 | 2 | 2 | -8 | 6 | 19 | 7
Cc1cc(Nc2cccc(C(F)(F)F)c2)n2nc(C)nc2n1 | 0 | 7 | 79* | -9 | -14 | /
CCn1cc(C2C3=C(CC(C)(C)CC3=O)N(c3ccccc3)C3=C2C(=O)CC(C)(C)C3)c(C)n1 | 4 | 2 | 4 | -12 | 8 | 15
COc1cccc(NC(=S)NC(C)c2ccc(OC)c(OC)c2)c1 (stereo not given) | 0 | -16 | 8 | -6 | 3 | 8
N#C/C(=N\Nc1cccc([N+](=O)[O-])c1)C(=O)c1ccc(Br)cc1 | 7 | -13 | 67* | -23 | 15 | 15
O=C1CS/C(=N/N=C2CCCC2)N1 | 4 | -2 | 0 | -5 | 22 | 8
CC1CN(c2nc3ccccc3nc2C(C#N)C(=O)OC2CCCCC2)CC(C)O1 (stereo not given) | 5 | -2 | 60* | -4 | -2 | /

Assay outcomes as filed in PubChem BioAssay.
